Measured values: paper PMC2151622 (The Journal of General Physiology, 2007)
Numbering of substitutions follows the chain as printed.

Assays:
Type in all cases: cell-based, rabbit
D444C after MTSES = molecular target: T1, D444C after MTSES (Oryctolagus cuniculus, UniProt P31597, D444C); assay: Blockade of transient currents; settings: for Decay time of transient currents blocked: D444C after MTSES, 10 mM compound; for IC50: read-out: IC50 for substrates/blockers of charge movements, D444C after MTSES (2 mM), Xenopus oocytes, mean ± SEM
T1 sequence (P31597 1-524 D444C): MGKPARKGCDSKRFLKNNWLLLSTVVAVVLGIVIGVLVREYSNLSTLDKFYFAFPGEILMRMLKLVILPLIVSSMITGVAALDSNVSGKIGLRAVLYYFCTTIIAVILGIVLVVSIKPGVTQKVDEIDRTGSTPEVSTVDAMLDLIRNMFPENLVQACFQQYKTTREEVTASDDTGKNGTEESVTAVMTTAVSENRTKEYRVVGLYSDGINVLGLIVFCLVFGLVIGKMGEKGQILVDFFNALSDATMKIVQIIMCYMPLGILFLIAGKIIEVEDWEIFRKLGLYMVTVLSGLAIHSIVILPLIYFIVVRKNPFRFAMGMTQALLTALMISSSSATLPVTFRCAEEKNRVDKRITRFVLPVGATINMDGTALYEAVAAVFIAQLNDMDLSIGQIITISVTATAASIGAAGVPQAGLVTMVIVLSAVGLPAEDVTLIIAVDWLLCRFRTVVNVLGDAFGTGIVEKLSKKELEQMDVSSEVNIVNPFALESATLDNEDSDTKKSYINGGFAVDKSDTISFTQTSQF
How it was run: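 Oocytes were injected with cRNA for His-tagged EAAC1 D444C and held by two-electrode voltage clamp at −25 mV, stepped from −100 to +40 mV in 10-mV steps of 250 ms each, in ND96 pH 7.5. MTSES (2 mM final) was added under clamp with flow stopped, reacted 2 min, then washed out 5 min. Transients were taken as buffer minus buffer+compound (10 mM) and decay times fitted to a first-order exponential; 3–10 oocytes.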

D444N mutant EAAC1 = molecular target: T2, D444N mutant EAAC1 (Oryctolagus cuniculus, UniProt P31597, D444N); assay: Blockade of transient currents; settings: D444N; for IC50: read-out: IC50 for substrates/blockers of charge movements, Xenopus oocytes, mean ± SEM
T2 sequence (P31597 1-524 D444N): T1 sequence (P31597 1-524 D444C) with C444N

D444A mutant EAAC1 = molecular target: T3, D444A mutant EAAC1 (Oryctolagus cuniculus, UniProt P31597, D444A); assay: Blockade of sodium-dependent transient currents; settings: read-out: IC50 for substrates/blockers of charge movements, Xenopus oocytes, mean ± SEM
T3 sequence (P31597 1-524 D444A): T1 sequence (P31597 1-524 D444C) with C444A

WT-EAAC1 = molecular target: T4, WT-EAAC1 (Oryctolagus cuniculus, UniProt P31597); settings: 2 mM, NaSCN-based buffer
T4 sequence (P31597 1-524): T1 sequence (P31597 1-524 D444C) with C444D
How it was run: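 Two-electrode voltage clamp of oocytes in buffer with all NaCl replaced by NaSCN, grounded through a 2% agarose/2 M KCl bridge. Compounds were 2 mM; TBOA (10 μM) was added to a stopped bath. Steps from −25 mV to −100…+40 mV. Net steady-state current (with minus without) was normalised to the L-aspartate current at +40 mV; mean ± SEM of 3 oocytes (L-aspartate n = 6).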

D444C-EAAC1 = molecular target: T5, D444C-EAAC1 (Oryctolagus cuniculus, UniProt P31597, D444C); assay: Blockade of sodium-dependent transient currents; settings: D444C; for Decay time of transient currents blocked: 10 mM compound, at −100 mV; for IC50: read-out: IC50 for substrates/blockers of charge movements, Xenopus oocytes, mean ± SEM
T5 sequence (P31597 1-524 D444C): T1 sequence (P31597 1-524 D444C)
How it was run: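 Steps from −25 mV to −100…+40 mV. Transients taken as current without minus current with compound. Charge is the sum of integrals at −100 and +40 mV, normalised to 10 mM of the same compound. IC50 from a generalized Hill fit; decay from a first-order exponential; 3–10 oocytes.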

Row | Structure (SMILES) | Decay time of transient currents blocked (D444C after MTSES) | IC50 (D444C after MTSES) | IC50 (D444N mutant EAAC1) | IC50 (D444A mutant EAAC1) | Effect on the anion conductance (WT-EAAC1) | Decay time of transient currents blocked (D444C-EAAC1) | IC50 (D444C-EAAC1) | Inhibition of the transient currents (D444N mutant EAAC1; 10 mM succinate)
1 | N[C@@H](CC(=O)O)C(=O)O [L-Aspartate, L-aspartate] | 10.2 ± 0.4 ms | 112 ± 19 µM | 295 ± 45 µM | 720 ± 80 µM | stimulated the anion conductance | 19.3 ± 1 ms | 12 ± 2 µM | –
2 | O=C(O)CCC(=O)O [Succinate, succinate] | 8.7 ± 1.5 ms | 716 ± 25 µM | > 10000 µM | 870 ± 110 µM | not seen | 15.7 ± 1.1 ms | 840 ± 70 µM | no inhibition was observed
